A selection: hits, their analogues and other compounds. The true share with any hit is near 6.6%.
H69AR growth 86K: proliferation blockers of H69AR lung cancer cells, primary screen, cell-based, human, 86K library | H69AR lung tumor viability, ATP luminescence, 72 h; stronger effect = lower value | viability, % at 10 µM | hit rate 6% among 85,000 | AID 598, 2007;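 active = viability at or below 40%; inactive = viability above 40%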;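 also: multidrug resistant small cell line overexpressing MRP-1 efflux transporter; 100% = mean luminescence of untreated control wells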
HUVEC inhibit: inhibitors of HUVEC proliferation, primary screen, cell-based, 384-well | CellTiter-Glo luminescence, 72 h; stronger effect = lower value | viability, % at 10 µM (by protocol) | hit rate 1.1% among 86,000;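 active = viability at or below 30%; inactive = viability above 30%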;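 also: 100% = median luminescence of DMSO-only cell control wells on each plate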
Jurkat tox 60K: cytotoxicity toward Jurkat T cells, primary screen, cytotoxicity control, cell-based, Jurkat E6.1, 60K MLSMR library. AID 463, 2006. inhibition, % at 4 µM. hit rate 1.2% among 56,000. Jurkat E6.1 viability, ATP luminescence, 48 h;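 active = inhibition above the mean inhibition of all tested compounds plus 3 SD, cut at about 28% in these data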
Lung fibro prol: antiproliferative effect on LL 47 fibroblasts – human, LL 47 cells, CellTiter-Glo luminescence, primary screen; LL 47 human lung fibroblast viability, ATP luminescence; stronger effect = lower value; viability, % at 10 µM; hit rate 1.1% among 85,000;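 active = viability at or below 50% in the single dose screen; inactive = viability above 50%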;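 also: compound exposure lasted 72 h before the ATP readout; 100% = median luminescence of untreated cell-only wells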
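material = human LL 47 lung fibroblast cells | dosing = compounds added from tenfold dosing solution, 0.1% DMSO final | timing = overnight cell rest, 72 h compound treatment at 37 °C | measured by = CellTiter-Glo luminescence measuring cellular ATP | evaluation = % viability versus median cells-only luminescence | control set = cell-only wells, no compound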
Starred values were filed as active, the others as inactive.

How did CC1Cc2nc(SCC(=O)NCc3ccco3)n(Cc3ccccc3)c(=O)c2S1 (centres undefined) do in these assays?
H69AR growth 86K: 91.4; HUVEC inhibit: 98.5; Jurkat tox 60K: -1.8; Lung fibro prol: 100.7

Results for CCCCNS(=O)(=O)c1ccc2nc(SCC(=O)Nc3sccc3C#N)[nH]c2c1 ?
H69AR growth 86K: 21.4*; HUVEC inhibit: 50.2; Jurkat tox 60K: 22.9; Lung fibro prol: 94.3

What do the screens show for `CN1CCN(c2nc(-c3ccccc3)nc3c2oc2ccccc23)CC1`?
H69AR growth 86K: 87.4; HUVEC inhibit: 23.7*; Jurkat tox 60K: -11.0; Lung fibro prol: 83.6

How did CCOC(=O)C1=C(c2ccccc2)O/C(=C(/C#N)C(F)(F)F)S1 do in these assays?
H69AR growth 86K: 1.7*; HUVEC inhibit: 10.2*; Lung fibro prol: 2.5*

How did CCN(CC)S(=O)(=O)c1cc(C(=O)Nc2ccncc2)ccc1Cl do in these assays?
H69AR growth 86K: 75.9; HUVEC inhibit: 98.7; Jurkat tox 60K: 47.8*; Lung fibro prol: 101.9

What do the screens show for `O=C(c1ccco1)N1CCN(C(c2ccccc2Cl)c2nnnn2Cc2cccs2)CC1` (centres undefined)?
H69AR growth 86K: 32.7*; HUVEC inhibit: 79.9; Jurkat tox 60K: 1.6; Lung fibro prol: 73.2

Results for COc1ccc(/C=N/Nc2ccccc2)cc1Cn1nc(C)c([N+](=O)[O-])c1C ?
H69AR growth 86K: 82.7; HUVEC inhibit: 60.1; Lung fibro prol: 97.3

How did COc1ccccc1C(=O)Nc1nnc(-c2ccc(Cl)cc2)o1 do in these assays?
Jurkat tox 60K: 0.3

What do the screens show for `O=c1cc(-c2ccccc2)[nH]n1-c1nc2ccccc2[nH]1`?
HUVEC inhibit: 54.2; Jurkat tox 60K: -5.5; Lung fibro prol: 27.5*

What do the screens show for `COc1ccc(CN(C(=O)CSc2nnc(-c3c[nH]c4ccccc34)o2)c2ccc(F)cc2)cc1OC`?
H69AR growth 86K: 11.1*; HUVEC inhibit: 18.0*; Lung fibro prol: 51.4

How did CSc1cccc(NS(=O)(=O)c2ccc3c(c2)oc(=O)n3C)c1 do in these assays?
H69AR growth 86K: 77.8; HUVEC inhibit: 93.5; Jurkat tox 60K: 9.1; Lung fibro prol: 88.2

Results for CC(C)c1ccc(CNc2ccc(N3CCOCC3)cc2)cc1 ?
H69AR growth 86K: 83.7; HUVEC inhibit: 104.7; Jurkat tox 60K: -3.1; Lung fibro prol: 107.2

What do the screens show for `CSc1nc(NC(C)(C)C)nc(Oc2ccc(=O)n(C)n2)n1`?
H69AR growth 86K: 84.7; HUVEC inhibit: 93.2; Lung fibro prol: 102.1

What do the screens show for `Cn1c(C(=O)N2CCN(c3ccc(Cl)cc3)CC2)cc2c(=O)[nH]c3ccccc3c21`?
H69AR growth 86K: 34.4*; HUVEC inhibit: 73.8; Jurkat tox 60K: 3.4; Lung fibro prol: 101.6

How did O=c1oc(-c2ccc(Br)o2)nc2ccccc12 do in these assays?
H69AR growth 86K: 72.2; HUVEC inhibit: 97.4; Lung fibro prol: 97.8

How did COc1cc2c(=O)n(Cc3ccccc3)c(=O)n(CC(=O)C(C)(C)C)c2cc1OC do in these assays?
H69AR growth 86K: 90.0; HUVEC inhibit: 84.3; Lung fibro prol: 95.0

Results for Cc1ccc2nc(NC(=O)C3CCCN(S(=O)(=O)c4cccnc4)C3)sc2c1 (centres undefined) ?
H69AR growth 86K: 27.7*; HUVEC inhibit: 100.5; Jurkat tox 60K: 4.4; Lung fibro prol: 109.5

What do the screens show for `CN1c2ccccc2C(C)(C)[C@]12C=Cc1cc(O)ccc1O2`?
H69AR growth 86K: 8.6*; HUVEC inhibit: 49.5; Lung fibro prol: 87.6

Results for CC(=O)c1ccc(NC(=O)Nc2cccc(Cl)c2)cc1 ?
H69AR growth 86K: 5.0*; HUVEC inhibit: 67.6; Lung fibro prol: 98.9

How did CNc1ccc(Br)cc(C(=O)/C=C/c2cccc(OC)c2)c1=O do in these assays?
H69AR growth 86K: -0.2*; HUVEC inhibit: 22.1*; Lung fibro prol: 8.8*

How did Cc1cc(C)c(O)c(-c2cc(C(=O)NCc3ccccc3)[nH]n2)c1 do in these assays?
H69AR growth 86K: 89.8; HUVEC inhibit: 85.4; Lung fibro prol: 110.2

What do the screens show for `COC1=CC(=O)CC(C)C12Oc1c(Cl)c(OC)cc(OC)c1C2=O` (centres undefined)?
H69AR growth 86K: 28.7*; HUVEC inhibit: 91.5; Lung fibro prol: 86.6

What do the screens show for `CCCCn1cnc2c(cnn2-c2ccc(Cl)cc2)c1=O`?
H69AR growth 86K: 95.3; HUVEC inhibit: 102.2; Jurkat tox 60K: -2.6; Lung fibro prol: 102.0

Results for CCCOC(=O)c1ccc(Nc2nc(C)cc(=O)[nH]2)cc1 ?
H69AR growth 86K: 17.1*; HUVEC inhibit: 93.7; Lung fibro prol: 106.3

Results for CCOC(=O)Cc1csc(NC(=O)c2ccc(Br)s2)n1 ?
H69AR growth 86K: 93.2; HUVEC inhibit: 88.7; Jurkat tox 60K: 14.2; Lung fibro prol: 116.4

Results for COc1ccc(N(Cc2cc3ccc(C)cc3[nH]c2=O)C(C)=O)cc1 ?
H69AR growth 86K: 88.0; HUVEC inhibit: 94.2; Jurkat tox 60K: -3.6; Lung fibro prol: 100.8

How did Cc1ccc2[nH]c3c(c2c1)CCc1cn[nH]c1-3 do in these assays?
H69AR growth 86K: 38.9*; HUVEC inhibit: 69.5; Jurkat tox 60K: 3.1; Lung fibro prol: 98.5

Results for O=C1CC(c2ccccc2)CC2=C1CN(C1CCCCC1)CN2 (centres undefined) ?
H69AR growth 86K: 22.6*; HUVEC inhibit: 71.5; Jurkat tox 60K: 23.0; Lung fibro prol: 70.3

How did CCOC(=O)c1ccccc1OCc1cc(/C=N/n2cnnc2)ccc1OC do in these assays?
H69AR growth 86K: 35.4*; HUVEC inhibit: 85.6; Lung fibro prol: 93.9

What do the screens show for `COc1cc(C(=O)Nc2cccc(-c3nc4cc(C)ccc4o3)c2)cc(OC)c1OC`?
H69AR growth 86K: 27.7*; HUVEC inhibit: 57.0; Jurkat tox 60K: -2.4; Lung fibro prol: 94.3

How did COC(=O)[C@@H](N)CS do in these assays?
H69AR growth 86K: 90.3; HUVEC inhibit: 97.9; Lung fibro prol: 97.0

How did CCOc1ncccc1C(=O)Nc1ccc(Cl)cc1 do in these assays?
H69AR growth 86K: 58.3; HUVEC inhibit: 89.2; Jurkat tox 60K: -1.8; Lung fibro prol: 94.7

What do the screens show for `OCCN1CCN(C2Cc3cc(Cl)ccc3Sc3ccc(Cl)cc32)CC1` (centres undefined) (tested in a mixture with another compound)?
H69AR growth 86K: 8.9*; HUVEC inhibit: 2.4*; Lung fibro prol: 91.7

How did CC(C)COC(=O)n1c(SCC(=O)N(C)C)nc2ccccc21 do in these assays?
H69AR growth 86K: 87.8; HUVEC inhibit: 92.6; Jurkat tox 60K: 2.3; Lung fibro prol: 100.8

Results for Cc1ccc(-c2nn3c(C)nnc3s2)cc1NC(=O)CSc1ccc(Cl)cc1 ?
H69AR growth 86K: 93.2; HUVEC inhibit: 28.9*; Jurkat tox 60K: -6.4; Lung fibro prol: 80.2

How did Cc1c(C(=O)NC2CC2)oc2ccc(S(=O)(=O)N3CCCCCC3)cc12 do in these assays?
H69AR growth 86K: 58.7; HUVEC inhibit: 103.9; Lung fibro prol: 88.7
